Results on three molecules are retold here after ChEMBL document CHEMBL1126735, “Synthesis and biological evaluation of antiplatelet 2-aminochromones” (J Med Chem, 1993).

Holding throughout (format): functional, Canis lupus familiaris
Assay [1] concerns Canis familiaris. Kind of assay: Time interval between the end of treatment and restoration of the CFR pattern of blood flow to control levels at iv dose of 100 ug/kg +10 ug/kg/min (n=10). In short, it runs like this: (§1)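 Anesthetized open-chest mongrel dogs (10-15 kg) with partially obstructed circumflex coronary artery; iv bolus plus constant infusion of drug in saline as mesylate/bismesylate salt. Duration scored as the time from the end of drug treatment until the cyclic flow reduction pattern returns to control levels. Mean ± SEM.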

Assay [2] has as its system Canis familiaris. Kind of assay: In vivo inhibitory effect on Cyclical flow reductions (CFR) induced by intracoronary platelet aggregation in stenosed Canine coronary arteries at iv dose of 1000 ug/kg +100 ug/kg/min (n=4). In short, it runs like this: (§2)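 Adult mongrel dogs (10-15 kg, either sex), sodium pentobarbital anesthesia (30 mg/kg iv), positive-pressure ventilation. Aortic pressure via femoral artery catheter. Drug given iv via femoral vein in saline as mesylate/bismesylate salt, bolus then constant infusion. Values mean ± SEM.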

The subject of assay [3] is Canis familiaris. Kind of assay: Time interval between the end of treatment and restoration of the CFR pattern of blood flow to control levels at iv dose of 300 ug/kg +30 ug/kg/min (n=4). In short, it runs like this: as §1
Assay [4] concerns Canis familiaris. The assay can be described thus: Time interval between the start of treatment and the first change in the CFR pattern of blood flow in the stenosed coronary artery at iv dose of 100 ug/kg +10 ug/kg/min (n=10). In short, it runs like this:
(§3)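 Stenosed circumflex coronary artery in pentobarbital-anesthetized open-chest mongrel dogs (10-15 kg), drug iv in saline (mesylate/bismesylate salt), bolus followed by constant infusion. Onset measured as the time from the start of drug treatment to the first change in the cyclic flow reduction pattern of coronary blood flow. Mean ± SEM.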

Assay [5] relates to Canis familiaris. Kind of assay: In vivo inhibitory effect on Cyclical flow reductions (CFR) induced by intracoronary platelet aggregation in stenosed Canine coronary arteries at iv dose of 30 ug/kg +3 ug/kg/min (n=4). In short, it runs like this:
as §2

Assay [6] relates to Canis familiaris. The assay can be described thus: Time interval between the start of treatment and the first change in the CFR pattern of blood flow in the stenosed coronary artery at iv dose of 1000 ug/kg +100 ug/kg/min (n=4). In short, it runs like this:
as §3

In assay [7] the test system is Canis familiaris. The assay can be described thus: In vivo inhibitory effect on Cyclical flow reductions (CFR) induced by intracoronary platelet aggregation in stenosed Canine coronary arteries at iv dose of 300 ug/kg +30 ug/kg/min (n=4). In short, it runs like this:
as §2

Assay [8] has as its system Canis familiaris. Kind of assay: In vivo inhibitory effect on Cyclical flow reductions (CFR) induced by intracoronary platelet aggregation in stenosed Canine coronary arteries at iv dose of 100 ug/kg +10 ug/kg/min (n=10). In short, it runs like this:
as §2

Assay [9] relates to Canis familiaris. The assay can be described thus: Time interval between the start of treatment and the first change in the CFR pattern of blood flow in the stenosed coronary artery at iv dose of 300 ug/kg +30 ug/kg/min (n=4). In short, it runs like this:
as §3

Assay [10] deals with Canis familiaris. The assay can be described thus: Time interval between the end of treatment and restoration of the CFR pattern of blood flow to control levels at iv dose of 1000 ug/kg +100 ug/kg/min (n=4). An outline of the steps:
as §1

Assay [11] has as its system Canis familiaris. Kind of assay: In vivo inhibitory effect on Cyclical flow reductions (CFR) induced by intracoronary platelet aggregation in stenosed Canine coronary arteries at iv dose of 300 ug/kg +30 ug/kg/min (n=2-4). An outline of the steps:
as §2

In assay [12] the test system is Canis familiaris. Kind of assay: Time interval between the start of treatment and the first change in the CFR pattern of blood flow in the stenosed coronary artery at iv dose of 300 ug/kg +30 ug/kg/min (n=2-4). An outline of the steps:
as §3

Assay [13] relates to Canis familiaris. Kind of assay: In vivo inhibitory effect on Cyclical flow reductions (CFR) induced by intracoronary platelet aggregation in stenosed Canine coronary arteries at iv dose of 300 ug/kg +30 ug/kg/min (n=3). In short, it runs like this: as §2
The test system of assay [14] is Canis familiaris. The assay can be described thus: Time interval between the end of treatment and restoration of the CFR pattern of blood flow to control levels at iv dose of 100 ug/kg +10 ug/kg/min (n=3). An outline of the steps: as §1
The test system of assay [15] is Canis familiaris. Kind of assay: Time interval between the start of treatment and the first change in the CFR pattern of blood flow in the stenosed coronary artery at iv dose of 300 ug/kg +30 ug/kg/min (n=3). An outline of the steps:
as §3

Assay [16] concerns Canis familiaris. Kind of assay: In vivo inhibitory effect on Cyclical flow reductions (CFR) induced by intracoronary platelet aggregation in stenosed Canine coronary arteries at iv dose of 100 ug/kg +10 ug/kg/min (n=3). An outline of the steps:
as §2

Assay [17] concerns Canis familiaris. The assay can be described thus: Time interval between the start of treatment and the first change in the CFR pattern of blood flow in the stenosed coronary artery at iv dose of 100 ug/kg +10 ug/kg/min (n=3). An outline of the steps: as §3

For the molecule `Cc1c(OCCN2CCN(C)CC2)ccc2c(=O)cc(N3CCOCC3)oc12`, the Time to offset in assay [1] is given as 25 min; in assay [3] it was 60 min; in assay [10], 73 min. The Rating is recorded as 3 in assay [2], 0 in assay [5], 3 in assay [7] and 1.9 in assay [8]. In addition, the Time to onset in assay [4] came out at 5 min; in assay [6], 1 min; in assay [9] it was 1 min.

Regarding `Cc1c(OCCN2CCCCC2)ccc2c(=O)cc(N3CCOCC3)oc12`, the Rating in [2] was 2.5; in assay [11] it was 1.3. For the same molecule, the Time to offset turned out to be 67 min in assay [3] and 23 min in assay [10]. Further, the Time to onset in assay [6] turned out to be 7 min; in assay [12], 2 min.

Consider `Cc1c(OCCN2CCSCC2)ccc2c(=O)cc(N3CCOCC3)oc12`, for which the Rating in assay [13] is given as 2.3; in [16], 2. Besides, the Time to offset in [14] was 5.3 min; in assay [3] it was 12 min. Also, the Time to onset is 9 min in assay [15] and 17 min in assay [17].
